Residues, ends and D or L forms follow the SMILES beside them. *: point of attachment. Benzenesulfonyl(4-Ph) = O=S(=O)(c1ccc(-c2ccccc2)cc1)*; Benzenesulfonyl(4-OMe) = COc1ccc(S(=O)(=O)*)cc1
What was measured:
[1] = target: Macrophage metalloelastase (Homo sapiens, UniProt P39900); test: Inhibition of human MMP12 by FRET reporter assay
Outline: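 Recombinant human MMP12 activity was read with the fluorogenic FRET reporter substrate LaRee5. Inhibition constants were reported as IC50.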

[2] = Half life in TCN buffer at pH 7.5; format: physicochemical
Outline: (§1)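 Compounds incubated without enzyme in TCN buffer, pH 7.5, at 37 °C. Spontaneous hydrolysis of the N-acylated sulfonamide was followed by HPLC over time, and half-lives (h) were derived from the traces.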

[3] = Stability of compound in heat inactivated fetal calf serum; format: ADME; settings: cattle
[4] = Stability of compound in fetal calf serum; format: ADME; settings: cattle
[5] = Drug metabolism in TCN buffer assessed as hydrolysis at pH 7.5; format: physicochemical; outline: as §1

Macrophage metalloelastase, sequence (P39900 whole entry): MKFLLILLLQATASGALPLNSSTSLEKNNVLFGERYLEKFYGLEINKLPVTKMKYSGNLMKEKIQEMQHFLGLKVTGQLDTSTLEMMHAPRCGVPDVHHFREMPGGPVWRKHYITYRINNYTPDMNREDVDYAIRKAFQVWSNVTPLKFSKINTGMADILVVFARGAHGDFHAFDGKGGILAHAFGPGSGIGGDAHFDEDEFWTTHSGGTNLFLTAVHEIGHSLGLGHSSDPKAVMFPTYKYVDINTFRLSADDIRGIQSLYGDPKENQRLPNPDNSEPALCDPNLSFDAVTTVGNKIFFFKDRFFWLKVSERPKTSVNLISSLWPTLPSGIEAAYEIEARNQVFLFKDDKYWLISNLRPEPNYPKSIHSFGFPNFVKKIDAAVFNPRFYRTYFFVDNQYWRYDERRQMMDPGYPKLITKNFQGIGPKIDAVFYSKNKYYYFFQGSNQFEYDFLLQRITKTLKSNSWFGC

| Compound | IC50 [1] [µM] | half-life [2] [h] | further results |
| --- | --- | --- | --- |
| O=C(O)CNS(=O)(=O)c1ccc(-c2ccccc2)cc1 | 0.29 | – | – |
| COc1ccc(S(=O)(=O)N(CC(=O)O)C(=O)CNC(=O)[C@H](CC(C)C)NC(=O)[C@@H]2CCCN2C(=O)OCc2ccccc2)cc1 | – | 27 | – |
| COc1ccc(S(=O)(=O)N(CC(=O)O)C(=O)[C@H](CC(C)C)NC(=O)[C@@H]2CCCN2C(=O)OCc2ccccc2)cc1 | – | 77 | – |
| COc1ccc(S(=O)(=O)NCC(=O)N[C@@H](CC(C)C)C(=O)N[C@@H](CCC(=O)O)C(=O)N[C@@H](CCC(=O)O)C(=O)N[C@@H](C)C(N)=O)cc1 ({Benzenesulfonyl(4-OMe)}-GLEEA-NH2) | – | – | Drug metabolism [5]: Not Active |

Second part, led by results:

| IC50 [1] [µM] | half-life [2] [h] | Compound | further results |
| --- | --- | --- | --- |
| – | 6.4 | COc1ccc(S(=O)(=O)N(CC(=O)N[C@@H](CC(C)C)C(=O)N[C@@H](CCC(=O)O)C(=O)N[C@@H](CCC(=O)O)C(=O)N[C@@H](C)C(N)=O)C(=O)CNC(=O)[C@@H]2CCCN2C(=O)OCc2ccccc2)cc1 | – |
| – | 5.1 | CC(C)C[C@H](NC(=O)CN(C(=O)[C@H](CC(C)C)NC(=O)[C@@H]1CCCN1C(=O)OCc1ccccc1)S(=O)(=O)c1ccc(-c2ccccc2)cc1)C(=O)N[C@@H](CCC(=O)O)C(=O)N[C@@H](CCC(=O)O)C(=O)N[C@@H](C)C(N)=O | Stability [3]: Stable; Stability [4]: Stable |
| – | 28 | COc1ccc(S(=O)(=O)N(CC(=O)N[C@@H](CC(C)C)C(=O)N[C@@H](CCC(=O)O)C(=O)N[C@@H](CCC(=O)O)C(=O)N[C@@H](C)C(N)=O)C(=O)[C@H](CC(C)C)NC(=O)[C@@H]2CCCN2C(=O)OCc2ccccc2)cc1 | – |
| 13 | 27 | CC(C)C[C@H](NC(=O)[C@@H]1CCCN1C(=O)OCc1ccccc1)C(=O)N(CC(=O)O)S(=O)(=O)c1ccc(-c2ccccc2)cc1 | Stability [3]: Stable; Stability [4]: Stable |
| 48 | – | CC(C)C[C@H](NC(=O)CNS(=O)(=O)c1ccc(-c2ccccc2)cc1)C(=O)N[C@@H](CCC(=O)O)C(=O)N[C@@H](CCC(=O)O)C(=O)N[C@@H](C)C(N)=O ({Benzenesulfonyl(4-Ph)}-GLEEA-NH2) | Drug metabolism [5]: Not Active |

From ChEMBL document CHEMBL2203269, “Target-Activated Prodrugs (TAPs) for the Autoregulated Inhibition of MMP12” (ACS Med Chem Lett, 2012)
